One compound from ChEMBL document CHEMBL4304782, “Antioxidant, Anti-inflammatory, and Neuroprotective Effects of Novel Vinyl Sulfonate Compounds as Nrf2 Activator” (ACS Med Chem Lett, 2019) can be followed below.

For orientation: EC50 means the concentration that produces a half-maximal response.

Calls of active or inactive are those of the source. No cut-off for these calls is given here.

Data set [1] concerns Mus musculus. In words: Protection against MPTP-induced DAergic neurotoxicity in C57B/6 mouse model of Parkinson's disease assessed as […] at 20 mg/kg, po observed after 7 days by microscopic analysis. The format is functional, organism-based. Summed up:
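MPTP mouse model with 20 mg/kg oral dosing; striatal and substantia nigra sections collected 7 days later and stained for tyrosine hydroxylase; striatal TH density and nigral TH-positive neuron counts; mean ± SEM; one-way ANOVA with Tukey's test.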

Another data set concerns SH-SY5Y. In words: Antioxidant activity in human SH-SY5Y cells assessed as increase in NQO1 level at 0.3 to 3 uM incubated for 6 to 24 hrs by Western blot analysis relative to control. The format is functional. Summed up:
(§1)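 SH-SY5Y neuroblastoma cells treated for 6 or 24 h, then harvested; NQO1, GCLM, GCLC protein by Western blot with β-actin loading control; at least duplicate cultures, averaged, fold of untreated control ± SEM; paired t test.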
(Immunoblotting shows a protein as a band on a membrane.)

In data set [2] the target is T1, Nuclear factor erythroid 2-related factor 2 (Mus musculus) (UniProt Q60795).
T1 sequence (whole entry): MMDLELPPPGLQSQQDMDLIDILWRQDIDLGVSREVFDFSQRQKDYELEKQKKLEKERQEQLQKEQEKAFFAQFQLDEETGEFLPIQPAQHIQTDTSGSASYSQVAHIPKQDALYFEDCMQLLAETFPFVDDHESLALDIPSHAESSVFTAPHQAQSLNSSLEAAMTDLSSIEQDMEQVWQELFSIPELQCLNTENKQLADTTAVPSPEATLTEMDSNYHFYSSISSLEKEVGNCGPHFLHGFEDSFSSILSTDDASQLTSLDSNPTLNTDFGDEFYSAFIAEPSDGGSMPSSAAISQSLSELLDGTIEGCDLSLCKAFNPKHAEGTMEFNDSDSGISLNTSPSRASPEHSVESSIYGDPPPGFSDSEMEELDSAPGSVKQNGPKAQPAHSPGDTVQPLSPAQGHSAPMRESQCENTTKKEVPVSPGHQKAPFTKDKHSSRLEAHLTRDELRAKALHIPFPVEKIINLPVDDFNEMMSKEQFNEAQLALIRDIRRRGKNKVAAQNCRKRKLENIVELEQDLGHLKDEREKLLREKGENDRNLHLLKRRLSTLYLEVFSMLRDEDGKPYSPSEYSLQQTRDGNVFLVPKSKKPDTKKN
In words: Activation of Nrf2 in mouse BV-2 cells assessed as increase in nuclear Nrf2 level by Western blot analysis. The format is cell-based. The essentials:
(§2)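 BV-2 microglia treated 0.3–10 μM; Nrf2 measured by Western blot in nuclear extracts and whole-cell lysates; at least duplicate cultures, averaged, expressed as fold of untreated control ± SEM; paired t test.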

Data set [3] relates to Mus musculus. In words: Anti-parkinson's activity in MPTP-induced C57Bl/6 mouse model of Parkinson's disease assessed as restoration of turning time at 20 mg/kg, po administered for 3 consecutive days prior and subsequent to MPTP administration (four injections of MPTP, 2 h intervals, 20 mg/kg, i.p. injection by vertical grid test. The class given is functional, organism-based. Summed up:
(§3)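 Mice dosed 20 mg/kg p.o. (or vehicle) for 3 consecutive days before and after MPTP (four i.p. injections, 20 mg/kg, 2 h apart); vertical grid test (turning, descent, total time) and coat-hanger scoring; n = 10–12 per group; mean ± SEM; one-way ANOVA with Tukey's test.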

The target of data set [4] is T2, Nuclear factor erythroid 2-related factor 2 (Homo sapiens, UniProt Q16236).
T2 sequence (Q16236 whole entry): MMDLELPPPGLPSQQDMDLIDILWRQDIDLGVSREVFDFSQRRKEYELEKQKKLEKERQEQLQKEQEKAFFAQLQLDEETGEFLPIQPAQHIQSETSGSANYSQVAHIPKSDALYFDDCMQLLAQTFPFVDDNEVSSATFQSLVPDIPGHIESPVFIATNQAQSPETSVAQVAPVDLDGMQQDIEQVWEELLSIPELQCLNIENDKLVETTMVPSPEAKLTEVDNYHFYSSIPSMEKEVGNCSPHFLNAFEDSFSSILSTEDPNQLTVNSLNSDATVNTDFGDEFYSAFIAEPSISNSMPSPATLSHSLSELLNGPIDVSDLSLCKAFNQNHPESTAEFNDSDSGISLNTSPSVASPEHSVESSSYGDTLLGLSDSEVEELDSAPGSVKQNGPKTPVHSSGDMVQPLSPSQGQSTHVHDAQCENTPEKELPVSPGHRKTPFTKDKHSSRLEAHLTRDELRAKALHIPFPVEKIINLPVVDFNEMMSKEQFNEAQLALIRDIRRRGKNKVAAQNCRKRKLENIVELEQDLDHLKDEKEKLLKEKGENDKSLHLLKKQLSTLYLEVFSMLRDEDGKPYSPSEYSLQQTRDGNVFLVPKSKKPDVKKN
In words: Activation of ED-tagged Nrf2 in human U2OS cells co-expressing Keap1 assessed as induction of NRF2 translocation to nucleus after 6 hrs by beta-galactosidase based chemiluminescent assay. The class given is cell-based.

Data set [5] deals with T1, Nuclear factor erythroid 2-related factor 2 (Mus musculus). In words: Activation of Nrf2 in mouse BV-2 cells assessed as increase in nuclear Nrf2 level at 0.3 uM by Western blot analysis relative to control. The format is cell-based. The essentials:
as §2

Data set [6] addresses T3, Nuclear factor erythroid 2-related factor 2 (Homo sapiens) (UniProt Q16236).
T3 sequence (whole entry): T2 sequence (Q16236 whole entry)
In words: Activation of Nrf2 in human SH-SY5Y cells assessed as increase in GCLM level at 0.3 to 3 uM incubated for 6 to 24 hrs by Western blot analysis relative to control. The format is cell-based. The essentials: as §1

Data set [7] deals with T3, Nuclear factor erythroid 2-related factor 2 (Homo sapiens). In words: Activation of Nrf2 in human SH-SY5Y cells assessed as increase in GCLC level at 0.3 to 3 uM incubated for 6 to 24 hrs by Western blot analysis relative to control. The class given is cell-based. Summed up:
as §1

The target of data set [8] is T1, Nuclear factor erythroid 2-related factor 2 (Mus musculus). In words: Activation of Nrf2 in mouse BV-2 cells assessed as increase in nuclear Nrf2 level at 10 uM by Western blot analysis relative to control. The format is cell-based. The essentials:
as §2

Another data set has as its system BV-2. In words: Antiinflammatory activity in mouse BV2 cells assessed as reduction in LPS-induced NO production at 1 to 10 uM incubated for 24 hrs by ELISA. The class given is functional, cell-based. The essentials:
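BV-2 cells given compound together with 1 μg/mL LPS for 24 h; mediator levels expressed relative to LPS-stimulated control ± SEM; at least duplicate cultures; paired t test.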
(In general: In an ELISA, binding on a coated surface is turned into a signal by an enzyme label.)

Data set [9] in a line: Cytotoxicity against mouse BV2 cells assessed as cell viability at 1 uM incubated for 6 hrs by CCK-8 assay relative to control. The format is cell-based, BV-2. As to conditions: read-out: Activity. The essentials: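 BV-2 cells exposed to compound for 6 h, then viability measured; percent survival reported.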
A general note: Formazan colour is commonly taken as a measure of viable cells.

Data set [10] deals with Mus musculus. In words: Anti-parkinson's activity in MPTP-induced C57Bl/6 mouse model of Parkinson's disease assessed as abnormal movement at 20 mg/kg, po administered for 3 consecutive days prior and subsequent to MPTP administration (four injections of MPTP, 2 h intervals, 20 mg/kg, i.p. injection by coat hanger test. The format is functional, organism-based. The essentials:
as §3

The target of data set [11] is T1, Nuclear factor erythroid 2-related factor 2 (Mus musculus). In words: Activation of Nrf2 in mouse BV-2 cells assessed as increase in total Nrf2 level at 10 uM by Western blot analysis relative to control. The class given is cell-based. The essentials: as §2

`COc1ccccc1OS(=O)(=O)/C=C/c1ccccc1Cl`: the result with Mus musculus [1], in the data set on Mus musculus [3], with BV-2 and with Mus musculus [10] was Active. The “fold change (FC)” value came out at 4.7 with SH-SY5Y; 4 in data set [5]; 2.9 in data set [6]; 1.5 in [7]; 17.6 in data set [8]; 6.7 in [11]. Also, the Activity entry in [2] was “Dose-dependent effect”. In addition, in [4], the 50% effective concentration (EC50) amounted to 76 nM. In data set [9], the viability at 6 h, 1 µM was 98%.
